Structures can show the parent of a compound that is named as a salt.
Legend:
[1] = Cytotoxicity against human leukemia cells after 48 hrs; assay type: functional; conditions: Leukemia cell
Method in brief: (§1)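 NCI 60-cell panel (subpanels include leukemia and prostate). […] Percent growth relative to untreated control; some repeats averaged over two experiments.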

NSCLC = assay: Cytotoxicity against human NSCLC cells after 48 hrs; assay type: functional
Method in brief: (§2)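 NCI 60-cell panel subpanel lines; compounds first screened at a single 10−5 M, then those passing threshold tested in five-concentration assay over 10−9 to 10−4 M (some to 10−3 M), 48 h exposure. Growth relative to untreated control measured as cell protein; GI50, TGI and LC50 derived; some values are means of two experiments.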

[2] = Cytotoxicity against human COLON cells after 48 hrs; assay type: functional; method in brief: as §2
[3] = Cytotoxicity against human CNS cancer cells after 48 hrs; assay type: functional; conditions: Cancer cell lines; method in brief: as §2
[4] = Cytotoxicity against human melanoma cells after 48 hrs; assay type: functional; conditions: Melanoma cell; method in brief: as §2
[5] = Cytotoxicity against human ovarian cancer cells after 48 hrs; assay type: functional; conditions: Cancer cell lines; method in brief: as §2
[6] = Cytotoxicity against human renal cancer cells after 48 hrs; assay type: functional; conditions: Cancer cell lines; for CC50: read-out: LC50 (the source's name); method in brief: as §2
[7] = Cytotoxicity against human prostate cancer cells after 48 hrs; assay type: functional; conditions: Cancer cell lines; method in brief: as §1
[8] = Cytotoxicity against human breast cancer cells after 48 hrs; assay type: functional; conditions: Cancer cell lines; method in brief: as §2
[9] = Inhibition of bovine brain tubulin assembly after 20 mins; parameters: species or system Bos taurus
Bos taurus = species on record: Bos taurus; assay: Displacement of [3H]colchicine from bovine brain tubulin at 5 uM after 10 mins

COc1nc2sccn2c1/C=C1/C(=O)Nc2ccc(Cl)cc21 showed a GI50 [1] of 1320 nM, a TGI [1] of 26.3 µM and a GI50 (NSCLC) of 4.27 µM. For the same molecule, the TGI (NSCLC) was 89.1 µM, the GI50 [2] was 1.41 µM and the TGI [2] was 64.6 µM. It also gave a GI50 [3] of 3.31 µM, a TGI [3] of 40.7 µM and a GI50 [4] of 3.72 µM. It also gave a TGI [4] of 40.7 µM, a GI50 [5] of 3.47 µM and a TGI [5] of 46.8 µM. The GI50 [6] was 3.31 µM, the TGI [6] was 58.9 µM and the GI50 [7] was 3.98 µM. It also gave a TGI [7] of 81.3 µM, a GI50 [8] of 2.45 µM and a TGI [8] of 74.1 µM.

Molecule COc1nc2sccn2c1/C=C1/C(=O)Nc2cc(Cl)ccc21 has a GI50 [1] of 140 nM, a TGI [1] of 5.37 µM and a GI50 (NSCLC) of 1.29 µM. For the same molecule, the TGI (NSCLC) was 79.4 µM, the GI50 [2] was 0.33 µM and the LC50 (concentration giving 50% net cell kill) [2] was 79.4 µM. It also gave a TGI [2] of 22.4 µM, a GI50 [3] of 0.35 µM and an LC50 [3] of 75.9 µM. The TGI [3] was 16.2 µM, the GI50 [4] was 0.21 µM and the TGI [4] was 34.7 µM. It also gave a CC50 ([4]; read-out: LC50 (the source's name)) of 93.3 µM, a GI50 [5] of 0.65 µM and an LC50 (concentration killing 50% of starting cells) [5] of 89.1 µM. It also gave a TGI [5] of 21.4 µM, a GI50 [6] of 0.62 µM and a TGI [6] of 49 µM. It also gave a CC50 [6] of 85.1 µM, a GI50 [7] of 0.39 µM and a TGI [7] of 69.2 µM. It also gave a GI50 [8] of 0.54 µM, a TGI [8] of 58.9 µM and an IC50 [9] of 13 µM. It also gave an inhibition (Bos taurus) of 53%.

COc1ccc2c(c1)/C(=C\c1c(-c3ccc(C)cc3)nc3sc(C)cn13)C(=O)N2C showed a GI50 [1] of 4370 nM, a TGI [1] of 56.2 µM and a GI50 (NSCLC) of 14.8 µM. The TGI (NSCLC) was 85.1 µM, the GI50 [2] was 6.03 µM and the TGI [2] was 33.1 µM. For the same molecule, the GI50 [3] was 39.8 µM, the GI50 [4] was 52.5 µM and the GI50 [5] was 56.2 µM. For the same molecule, the GI50 [6] was 4.79 µM, the TGI [6] was 70.8 µM and the GI50 [7] was 5.37 µM. It also gave a GI50 [8] of 12.9 µM and a TGI [8] of 72.4 µM.

For COc1ccc2c(c1)/C(=C\c1c(-c3ccc(Cl)cc3)nc3sc(C)nn13)C(=O)N2, the GI50 [3] was 69.2 µM, the GI50 [6] was 81.3 µM and the GI50 [8] was 95.5 µM.

With COc1nc2sccn2c1C=C1C(=O)Nc2ccc(F)cc21 (mixture of isomers) the GI50 [1] was 3390 nM, the GI50 (NSCLC) was 6.03 µM and the TGI (NSCLC) was 66.1 µM. It also gave a GI50 [2] of 3.16 µM, a TGI [2] of 61.7 µM and a GI50 [3] of 6.46 µM. The TGI [3] was 42.7 µM, the GI50 [4] was 6.03 µM and the TGI [4] was 47.9 µM. It also gave a GI50 [5] of 5.62 µM, a TGI [5] of 44.7 µM and a GI50 [6] of 6.76 µM. For the same molecule, the TGI [6] was 47.9 µM, the GI50 [7] was 12 µM and the TGI [7] was 93.3 µM. It also gave a GI50 [8] of 2.88 µM and a TGI [8] of 51.3 µM.

In the case of CC[C@]1(O)C[C@H]2CN(CCc3c([nH]c4ccccc34)[C@@](C(=O)OC)(c3cc4c(cc3OC)N(C=O)[C@H]3[C@@](O)(C(=O)OC)[C@H](OC(C)=O)[C@]5(CC)C=CCN6CC[C@]43[C@@H]65)C2)C1 [VINCRISTINE SULFATE], the GI50 [1] is reported as 100 nM, the GI50 (NSCLC) is reported as 0.25 µM and the GI50 [2] is reported as 0.1 µM. The TGI [2] was 3.98 µM, the GI50 [3] was 0.13 µM and the GI50 [4] was 0.16 µM. For the same molecule, the GI50 [5] was 0.32 µM, the GI50 [6] was 0.32 µM and the GI50 [7] was 0.13 µM. For the same molecule, the GI50 [8] was 0.32 µM.

Molecule O=C1Nc2ccccc2/C1=C\c1c(-c2ccccn2)nc2sccn12 has a GI50 [1] of 350 nM, a TGI [1] of 14.8 µM and a GI50 (NSCLC) of 1.58 µM. The TGI (NSCLC) was 70.8 µM, the GI50 [2] was 0.49 µM and the TGI [2] was 52.5 µM. For the same molecule, the GI50 [3] was 0.81 µM, the LC50 [3] was 89.1 µM and the TGI [3] was 20.9 µM. For the same molecule, the GI50 [4] was 2.45 µM, the TGI [4] was 91.2 µM and the GI50 [5] was 2.88 µM. For the same molecule, the LC50 (concentration killing 50% of starting cells) [5] was 91.2 µM, the TGI [5] was 37.1 µM and the GI50 [6] was 2.34 µM. The TGI [6] was 95.5 µM, the GI50 [7] was 1.02 µM and the GI50 [8] was 0.59 µM. The TGI [8] was 36.3 µM.

Molecule Cc1cn2c(/C=C3/C(=O)Nc4cc(Cl)ccc43)c(C)nc2s1 has a GI50 [1] of 1070 nM, a TGI [1] of 37.1 µM and a GI50 (NSCLC) of 2.29 µM. It also gave a GI50 [2] of 0.98 µM, a TGI [2] of 66.1 µM and a GI50 [3] of 2.4 µM. For the same molecule, the TGI [3] was 25.7 µM, the GI50 [4] was 1.58 µM and the TGI [4] was 57.5 µM. The GI50 [5] was 7.41 µM, the GI50 [6] was 4.79 µM and the TGI [6] was 70.8 µM. It also gave a GI50 [7] of 2.29 µM, a GI50 [8] of 1.2 µM and a TGI [8] of 15.8 µM.

Molecule Cc1nn2c(/C=C3/C(=O)Nc4ccc(F)cc43)c(-c3ccc(Cl)cc3)nc2s1 has a GI50 [1] of 25100 nM, a GI50 (NSCLC) of 60.3 µM and a GI50 [2] of 38 µM. For the same molecule, the GI50 [3] was 20.4 µM, the TGI [3] was 79.4 µM and the GI50 [4] was 66.1 µM. The GI50 [5] was 21.9 µM, the GI50 [6] was 26.3 µM and the TGI [6] was 72.4 µM. For the same molecule, the GI50 [8] was 36.3 µM and the TGI [8] was 95.5 µM.

Cc1ccc(-c2nc3sc(C)cn3c2/C=C2/C(=O)Nc3cc(C)c(O)cc32)cc1 showed a GI50 [1] of 52500 nM, a GI50 (NSCLC) of 18.6 µM and a TGI (NSCLC) of 72.4 µM. It also gave a GI50 [2] of 60.3 µM, a GI50 [3] of 11.8 µM and a TGI [3] of 91.2 µM. It also gave a GI50 [4] of 33.9 µM, a GI50 [5] of 10.5 µM and a TGI [5] of 63.1 µM. For the same molecule, the GI50 [6] was 18.2 µM, the GI50 [7] was 21.4 µM and the GI50 [8] was 12.6 µM. The TGI [8] was 63.1 µM.

Work on COc1cc(-c2nc3sc(C)cn3c2/C=C2/C(=O)Nc3ccccc32)c(Br)c(OC)c1OC yielded a GI50 [1] of 36300 nM, a GI50 (NSCLC) of 32.4 µM and a TGI (NSCLC) of 89.1 µM. For the same molecule, the GI50 [2] was 26.3 µM, the TGI [2] was 75.9 µM and the GI50 [3] was 23.4 µM. It also gave a TGI [3] of 55 µM, a GI50 [4] of 29.5 µM and a TGI [4] of 85.1 µM. For the same molecule, the GI50 [5] was 39.8 µM, the TGI [5] was 85.1 µM and the GI50 [6] was 30.9 µM. The TGI [6] was 75.9 µM, the GI50 [7] was 30.2 µM and the TGI [7] was 85.1 µM. It also gave a GI50 [8] of 19.1 µM and a TGI [8] of 63.1 µM.

Cc1ccc(-c2nc3sc(C)cn3c2/C=C2/C(=O)N(C)c3ccccc32)cc1 showed a GI50 [1] of 7080 nM, a TGI [1] of 63.1 µM and a GI50 (NSCLC) of 24 µM. The TGI (NSCLC) was 89.1 µM, the GI50 [2] was 20.4 µM and the GI50 [3] was 19.1 µM. For the same molecule, the TGI [3] was 75.9 µM, the GI50 [4] was 17.4 µM and the TGI [4] was 87.1 µM. It also gave a GI50 [5] of 32.4 µM, a TGI [5] of 89.1 µM and a GI50 [6] of 15.1 µM. For the same molecule, the TGI [6] was 85.1 µM, the GI50 [7] was 6.46 µM and the GI50 [8] was 13.5 µM. For the same molecule, the TGI [8] was 75.9 µM.

For Cc1nn2c(/C=C3/C(=O)Nc4ccc(F)cc43)c(C)nc2s1, the GI50 [1] was 2340 nM, the GI50 (NSCLC) was 19.5 µM and the GI50 [2] was 4.17 µM. The GI50 [3] was 20.9 µM, the TGI [3] was 87.1 µM and the GI50 [4] was 26.9 µM. It also gave a GI50 [5] of 33.9 µM, a GI50 [6] of 26.9 µM and a GI50 [8] of 6.31 µM. For the same molecule, the TGI [8] was 57.5 µM.

Molecule COc1nc2sccn2c1/C=C1/C(=O)Nc2cccc(Cl)c21 has a GI50 [1] of 2190 nM, a TGI [1] of 64.6 µM and a GI50 (NSCLC) of 7.08 µM. It also gave a TGI (NSCLC) of 70.8 µM, a GI50 [2] of 3.72 µM and a TGI [2] of 91.2 µM. For the same molecule, the GI50 [3] was 6.31 µM, the LC50 [3] was 87.1 µM and the TGI [3] was 32.4 µM. It also gave a GI50 [4] of 4.9 µM, a TGI [4] of 60.3 µM and a GI50 [5] of 4.68 µM. The LC50 (concentration killing 50% of starting cells) [5] was 97.7 µM, the TGI [5] was 43.6 µM and the GI50 [6] was 7.08 µM. For the same molecule, the TGI [6] was 49 µM, the CC50 [6] was 89.1 µM and the GI50 [7] was 13.2 µM. It also gave a GI50 [8] of 3.24 µM, an LC50 [8] of 93.3 µM and a TGI [8] of 50.1 µM.

Molecule COc1nc2sccn2c1/C=C1/C(=O)N(C)c2ccccc21 has a GI50 [1] of 3890 nM, a TGI [1] of 43.6 µM and a GI50 (NSCLC) of 7.94 µM. For the same molecule, the TGI (NSCLC) was 95.5 µM, the GI50 [2] was 2.24 µM and the TGI [2] was 60.3 µM. It also gave a GI50 [3] of 11 µM, a TGI [3] of 77.6 µM and a GI50 [4] of 8.71 µM. For the same molecule, the TGI [4] was 77.6 µM, the GI50 [5] was 6.46 µM and the GI50 [6] was 15.8 µM. It also gave a TGI [6] of 85.1 µM, a GI50 [7] of 21.4 µM and a GI50 [8] of 2.19 µM. For the same molecule, the TGI [8] was 60.3 µM.

Source: ChEMBL document CHEMBL2062525, “Substituted 3-(5-imidazo[2,1-b]thiazolylmethylene)-2-indolinones and analogues: synthesis, cytotoxic activity, and study of the mechanism of action” (J Med Chem, 2012)
